Source: ChEMBL document CHEMBL1649119, “Daptomycin pharmacokinetics in adult oncology patients with neutropenic fever” (Antimicrob Agents Chemother, 2009)

Legend:
[1] = Half life in healthy human at 4 mg/kg, iv administered as 30 mins infusion every 24 hrs measured on day 7; format: ADME, organism-based; set-up: dose 4 mg/kg, route intravenous; conditions: in vivo
[2] = Clearance in healthy human subjects at 8 mg/kg, iv administered as 30 mins infusion every 24 hrs measured on day 4; format: ADME, organism-based; set-up: dose 8 mg/kg, route intravenous; conditions: in vivo
[3] = Apparent volume of distribution during terminal phase in healthy human subjects at 8 mg/kg, iv administered as 30 mins infusion every 24 hrs measured on day 1; format: ADME, organism-based; set-up: dose 8 mg/kg, route intravenous; conditions: in vivo
[4] = Clearance in healthy adult human at 6 mg/kg, iv administered as single dose 30 mins infusion; format: ADME, organism-based; set-up: dose 6 mg/kg, route intravenous; conditions: in vivo
[5] = Apparent volume of distribution during terminal phase in healthy human at 8 mg/kg, iv administered as 30 mins infusion every 24 hrs measured on day 1; format: ADME, organism-based; set-up: dose 8 mg/kg, route intravenous; conditions: in vivo
[6] = Unbound fraction in healthy human plasma at 8 mg/kg, iv administered as 30 mins infusion every 24 hrs measured on day 1; format: ADME, organism-based; set-up: dose 8 mg/kg, route intravenous
[7] = Apparent volume of distribution during terminal phase in healthy human at 4 mg/kg, iv administered as 30 mins infusion every 24 hrs measured on day 1; format: ADME, organism-based; set-up: dose 4 mg/kg, route intravenous; conditions: in vivo
[8] = Unbound fraction in healthy human plasma at 4 mg/kg, iv administered as 30 mins infusion every 24 hrs measured on day 7; format: ADME, organism-based; set-up: dose 4 mg/kg, route intravenous
[9] = Clearance in healthy human subjects at 6 mg/kg, iv administered as 30 mins infusion every 24 hrs measured on days 1-3; format: ADME, organism-based; set-up: dose 6 mg/kg, route intravenous; conditions: in vivo
[10] = Plasma protein binding in human after 8 hrs; format: ADME, cell-free; conditions: read-out: PPB (converted)
In short: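 Neutropenic-fever oncology patients received 6 mg/kg IV daptomycin; serum was drawn 0.5, 2 and 8 h after the end of infusion. Free drug was obtained by ultrafiltration (30,000-MW cutoff) and quantified by HPLC against a saline-matrix curve of 0.25–100 μg/ml, with total plasma drug also measured. Percent bound was (total − free)/total × 100; results are given as mean ± SD.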

Homo sapiens [11] = test: Unbound clearance in healthy human at 4 mg/kg, iv administered as 30 mins infusion every 24 hrs measured on day 1; format: ADME, organism-based; set-up: dose 4 mg/kg, route intravenous; conditions: in vivo
[12] = Clearance in healthy human at 4 mg/kg, iv administered as 30 mins infusion every 24 hrs measured on day 1; format: ADME, organism-based; set-up: dose 4 mg/kg, route intravenous; conditions: in vivo
[13] = Clearance in nonobese adult human at 4 mg/kg, iv administered as single dose 30 mins infusion; format: ADME, organism-based; set-up: dose 4 mg/kg, route intravenous; conditions: in vivo
[14] = Cmax in healthy human at 4 mg/kg, iv administered as 30 mins infusion every 24 hrs measured on day 1; format: ADME, organism-based; set-up: dose 4 mg/kg, route intravenous; conditions: in vivo
[15] = AUC (0 to infinity) in healthy adult human at 6 mg/kg, iv administered as single dose 30 mins infusion; format: ADME, organism-based; set-up: dose 6 mg/kg, route intravenous, time infinity; conditions: plasma
[16] = Half life in healthy human at 4 mg/kg, iv administered as single dose 30 mins infusion; format: ADME, organism-based; set-up: dose 4 mg/kg, route intravenous; conditions: in vivo
[17] = Cmax in old healthy human at 4 mg/kg, iv administered as single dose 30 mins infusion; format: ADME, organism-based; set-up: dose 4 mg/kg, route intravenous; conditions: in vivo
[18] = AUC (0 to infinity) in adult human subjects at 6 mg/kg, iv administered as single dose 30 mins infusion; format: ADME, organism-based; set-up: time infinity, dose 6 mg/kg, route intravenous; conditions: plasma
[19] = Clearance in healthy human subjects at 10 mg/kg, iv administered as 30 mins infusion every 24 hrs measured on day 14; format: ADME, organism-based; set-up: dose 10 mg/kg, route intravenous; conditions: in vivo
[20] = Plasma concentration in nonobese adult human at 4 mg/kg, iv administered as single dose 30 mins infusion measured after 24 hrs; format: ADME, organism-based; set-up: dose 4 mg/kg, route intravenous
[21] = Volume of distribution at steady state in nonobese human subjects at 4 mg/kg, iv administered as single dose 30 mins infusion; format: ADME, organism-based; set-up: dose 4 mg/kg, route intravenous; conditions: in vivo, read-out: Vdss
[22] = Half life in healthy human subjects at 12 mg/kg, iv administered as 30 mins infusion every 24 hrs measured on day 4; format: ADME, organism-based; set-up: dose 12 mg/kg, route intravenous; conditions: in vivo
[23] = AUC (0 to infinity) in healthy human at 6 mg/kg, iv administered as 30 mins infusion every 24 hrs measured on day 1; format: ADME, organism-based; set-up: time infinity, dose 6 mg/kg, route intravenous; conditions: plasma
[24] = Renal clearance in moderately obese adult human at 4 mg/kg, iv administered as single dose 30 mins infusion; format: ADME, organism-based, Kidney; set-up: dose 4 mg/kg, route intravenous; conditions: in vivo, read-out: CL_renal (converted)
[25] = Cmax in adult human with hepatic impairment at 6 mg/kg, iv administered as single dose 30 mins infusion; format: ADME, organism-based; set-up: dose 6 mg/kg, route intravenous; conditions: in vivo
[26] = Drug excretion in nonobese human at 4 mg/kg, iv administered as single dose 30 mins infusion; format: ADME, organism-based; set-up: dose 4 mg/kg, route intravenous; conditions: in vivo, read-out: Drug uptake
[27] = Clearance in adult human subjects at 6 mg/kg, iv administered as single dose 30 mins infusion; format: ADME, organism-based; set-up: dose 6 mg/kg, route intravenous; conditions: in vivo
[28] = Half life in adult human with hepatic impairment at 6 mg/kg, iv administered as single dose 30 mins infusion; format: ADME, organism-based; set-up: dose 6 mg/kg, route intravenous; conditions: in vivo
[29] = AUC (0 to infinity) in young healthy human at 4 mg/kg, iv administered as single dose 30 mins infusion; format: ADME, organism-based; set-up: dose 4 mg/kg, route intravenous, time infinity; conditions: plasma
Homo sapiens [30] = test: Unbound clearance in healthy human at 8 mg/kg, iv administered as 30 mins infusion every 24 hrs measured on day 1; format: ADME, organism-based; set-up: dose 8 mg/kg, route intravenous; conditions: in vivo
[31] = Half life in healthy adult human at 6 mg/kg, iv administered as single dose 30 mins infusion; format: ADME, organism-based; set-up: dose 6 mg/kg, route intravenous; conditions: in vivo
[32] = AUC (0 to infinity) in nonobese adult human at 4 mg/kg, iv administered as single dose 30 mins infusion; format: ADME, organism-based; set-up: time infinity, dose 4 mg/kg, route intravenous; conditions: plasma
Staphylococcus = test: Antimicrobial activity against Staphylococcus; format: functional
[33] = Mean residence time in old healthy human at 4 mg/kg, iv administered as single dose 30 mins infusion; format: ADME, organism-based; set-up: dose 4 mg/kg, route intravenous; conditions: in vivo
[34] = Renal clearance in old healthy human at 4 mg/kg, iv administered as single dose 30 mins infusion; format: ADME, organism-based, Kidney; set-up: dose 4 mg/kg, route intravenous; conditions: in vivo, read-out: CL_renal (converted)
[35] = Clearance in healthy human subjects at 6 mg/kg, iv administered as 30 mins infusion every 24 hrs measured on day 1; format: ADME, organism-based; set-up: dose 6 mg/kg, route intravenous; conditions: in vivo
[36] = Half life in moderately obese adult human at 4 mg/kg, iv administered as single dose 30 mins infusion; format: ADME, organism-based; set-up: dose 4 mg/kg, route intravenous; conditions: in vivo
Homo sapiens [37] = test: Half life in cancer patient with neutropenic fever at 6 mg/kg, iv administered as 30 mins infusion every 24 hrs; format: ADME, organism-based; set-up: dose 6 mg/kg, route intravenous; conditions: in vivo
In short: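 Patients with neutropenic fever; 6 mg/kg by total body weight, 30-min IV infusion q24h. Plasma drawn predose, end of infusion, and 0.5, 1, 2, 4, 8, 12, 24 h after infusion start; total drug by validated HPLC (linear 1–100 μg/ml). Noncompartmental analysis; λz from terminal-phase regression, t1/2 = 0.693/λz.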

[38] = Mean residence time in adult human with hepatic impairment at 6 mg/kg, iv administered as single dose 30 mins infusion; format: ADME, organism-based; set-up: dose 6 mg/kg, route intravenous; conditions: in vivo
[39] = Clearance in nonobese human at 4 mg/kg, iv administered as single dose 30 mins infusion; format: ADME, organism-based; set-up: dose 4 mg/kg, route intravenous; conditions: in vivo
[40] = Cmax in healthy human subjects at 10 mg/kg, iv administered as 30 mins infusion every 24 hrs measured on day 1; format: ADME, organism-based; set-up: dose 10 mg/kg, route intravenous; conditions: in vivo
Homo sapiens [41] = test: Unbound clearance in healthy human at 4 mg/kg, iv administered as 30 mins infusion every 24 hrs measured on day 7; format: ADME, organism-based; set-up: dose 4 mg/kg, route intravenous; conditions: in vivo
[42] = Half life in healthy human subjects at 6 mg/kg, iv administered as 30 mins infusion every 24 hrs measured on days 1-3; format: ADME, organism-based; set-up: dose 6 mg/kg, route intravenous; conditions: in vivo
[43] = Half life in healthy human subjects at 12 mg/kg, iv administered as 30 mins infusion every 24 hrs measured on day 1; format: ADME, organism-based; set-up: dose 12 mg/kg, route intravenous; conditions: in vivo
[44] = Clearance in healthy human subjects at 12 mg/kg, iv administered as 30 mins infusion every 24 hrs measured on day 14; format: ADME, organism-based; set-up: dose 12 mg/kg, route intravenous; conditions: in vivo

CCCCCCCCCC(=O)N[C@@H](Cc1c[nH]c2ccccc12)C(=O)N[C@H](CC(N)=O)C(=O)N[C@@H](CC(=O)O)C(=O)N[C@@H]1C(=O)NCC(=O)N[C@@H](CCCN)C(=O)N[C@@H](CC(=O)O)C(=O)N[C@H](C)C(=O)N[C@@H](CC(=O)O)C(=O)NCC(=O)N[C@H](CO)C(=O)N[C@@H]([C@H](C)CC(=O)O)C(=O)N[C@@H](CC(=O)c2ccccc2N)C(=O)O[C@@H]1C showed a half-life [1] of 8.1 h, a clearance [2] of 0.15 mL/min/kg and a Vd [3] of 0.103 L/kg. It also gave a clearance [4] of 0.171 mL/min/kg, a Vd [5] of 0.099 L/kg and a fraction unbound at 1 day [6] of 0.09. For the same molecule, the Vd [7] was 0.101 L/kg, the fraction unbound at 7 day [8] was 0.08 and the clearance [9] was 0.158 mL/min/kg. The fraction unbound at 8 h [10] was 0.068, the CL (Homo sapiens [11]) was 1.41 mL/min/kg and the clearance [12] was 0.16 mL/min/kg. For the same molecule, the clearance [13] was 0.245 mL/min/kg, the Cmax [14] was 54.6 µg/mL and the AUC(0-inf) [15] was 598 µg·h/mL. The half-life [16] was 7.74 h, the Cmax [17] was 44 µg/mL and the AUC(0-inf) [18] was 928 µg·h/mL. The clearance [19] was 0.125 mL/min/kg, the concentration at 24 h [20] was under 3.3 µg/mL and the Vd [21] was 0.13 L/kg. The half-life [22] was 7.7 h, the AUC(0-inf) [23] was 705 µg·h/mL and the CL renal at 0.5 h [24] was 0.156 mL/min/kg. The Cmax [25] was 114 µg/mL, the dose excreted at 0.5 h [26] was 48.6% and the clearance [27] was 0.109 mL/min/kg. It also gave a half-life [28] of 8.97 h, an AUC(0-inf) [29] of 301 µg·h/mL and a CL (Homo sapiens [30]) of 0.833 mL/min/kg. For the same molecule, the half-life [31] was 8.06 h, the AUC(0-inf) [32] was 322 µg·h/mL and the MIC90 (Staphylococcus) was under 1 µg/mL. The MRT [33] was 15.9 h, the CL renal at 0.5 h [34] was 0.0712 mL/min/kg and the clearance [35] was 0.165 mL/min/kg. For the same molecule, the half-life [36] was 7.34 h, the t1/2 (Homo sapiens [37]) was 8.75 h and the MRT [38] was 12 h. The clearance [39] was 0.17 mL/min/kg, the Cmax [40] was 130 µg/mL and the CL (Homo sapiens [41]) was 1.05 mL/min/kg. The half-life [42] was 7.6 h, the half-life [43] was 7.8 h and the clearance [44] was 0.15 mL/min/kg.
